Here are results for ten molecules from ChEMBL document CHEMBL1138297, “Design, synthesis, and multivariate quantitative structure-activity relationship of salicylanilides--potent inhibitors of type III secretion in Yersinia” (J Med Chem, 2007).

Assay [1] has as its system Yersinia pseudotuberculosis. Nature of the assay: Effect on T3S in Yersinia pseudotuberculosis 3 pIB29 assessed as inhibition of light emission at 10 uM by luciferase reporter gene assay. The method in brief:
(§1)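 YPIII pIB29 (yopE-luxAB) reporter strain grown overnight at ambient temperature in BHI with 5 mM EGTA and 20 mM MgCl2 to deplete calcium. Culture adjusted to OD600 0.15-0.25 and added to compounds in DMSO (final ≤1%). Incubated 1 h at ambient temperature with shaking, then 2 h at 37 °C. Decanal substrate added and luminescence read at once. Triplicates; repeated on ≥2 occasions.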
Background: A reporter such as luciferase makes a cellular process visible.

The subject of assay [2] is Yersinia pseudotuberculosis. Nature of the assay: Effect on T3S in Yersinia pseudotuberculosis 3 pIB29 assessed as inhibition of light emission at 100 uM by luciferase reporter gene assay. The procedure, abridged:
as §1

The test system of assay [3] is Yersinia pseudotuberculosis. Briefly: Effect on T3S in Yersinia pseudotuberculosis 3 pIB29 assessed as inhibition of light emission at 50 uM by luciferase reporter gene assay. The method in brief:
as §1

Assay [4] has as its system Yersinia pseudotuberculosis. Briefly: Effect on T3S in Yersinia pseudotuberculosis 3 pIB29 assessed as inhibition of light emission at 20 uM by luciferase reporter gene assay. The procedure, abridged:
as §1

The test system of assay [5] is Yersinia pseudotuberculosis. Briefly: Effect on T3S in Yersinia pseudotuberculosis 3 pIB29 assessed as inhibition of light emission at 5 uM by luciferase reporter gene assay. The method in brief:
as §1

Assay [6] relates to Yersinia pseudotuberculosis. Briefly: Effect on T3S in Yersinia pseudotuberculosis 3 pIB29 assessed as inhibition of light emission at 2 uM by luciferase reporter gene assay. The method in brief: as §1
In assay [7] the test system is Yersinia pseudotuberculosis. Nature of the assay: Effect on T3S in Yersinia pseudotuberculosis 3 pIB29 assessed as inhibition of light emission at 1 uM by luciferase reporter gene assay. The procedure, abridged: as §1
For assay [8], the system named is Yersinia pseudotuberculosis. Briefly: Effect on T3S in Yersinia pseudotuberculosis 3 pIB29 assessed as inhibition of light emission at 0.5 uM by luciferase reporter gene assay. The method in brief:
as §1

Regarding `CC(=O)Oc1c(Cl)cccc1C(=O)Nc1ccc(Br)cc1`, the inhibition (commonly the drop in the measured response relative to a control, in per cent) in assay [1] amounted to 18%; in assay [2] it was 99%; in assay [3], 78%; in assay [4] it was 36%; in assay [5], 12%; in assay [6], 9%. Besides, the inhibition was 8% in assay [7] and -2% in assay [8].
`O=C(Nc1ccc(SC(F)(F)F)cc1)c1cc(I)cc(I)c1O`: the inhibition was 83% in assay [1]; 100% in assay [2]; 100% in assay [3]; 100% in assay [4]; 75% in assay [5]; 39% in assay [6]. In addition, the values for the inhibition in assay [7] and in assay [8] were 17% and 19%, respectively.
With `O=C(Nc1ccc(SC(F)(F)F)cc1)c1cccc(Cl)c1O`, the inhibition in assay [1] was determined as 61%; in assay [2], 100%; in assay [3], 99%; in assay [4] it was 81%; in assay [5], 38%; in assay [6], 13%. The inhibition is 3% in assay [7] and -2% in assay [8].
For the molecule `CC(=O)Oc1c(Cl)cccc1C(=O)Nc1ccc(SC(F)(F)F)cc1`, the inhibition stood at 55% in assay [1]; 100% in assay [2]; 98% in assay [3]; 70% in assay [4]; 34% in assay [5]; 12% in assay [6]. For the same molecule, the inhibition is 6% in assay [7] and -1% in assay [8].
For `O=C(Nc1ccc(Cl)cc1)c1cc(I)cc(I)c1O`, the inhibition in assay [1] stood at 100%; in assay [2] it was 99%; in assay [3] it was 100%; in assay [4] it was 100%; in assay [5], 95%; in assay [6], 60%. Also, the inhibition in assay [7] stood at 47%; in assay [8] it was 15%.
As to `CC(=O)Oc1ccc(I)cc1C(=O)Nc1ccc(Br)cc1`, the inhibition in assay [1] came out at 98%; in assay [2], 100%; in assay [3] it was 100%; in assay [4], 100%; in assay [5] it was 100%; in assay [6], 94%. Also, the inhibition was determined as 71% in assay [7] and 54% in assay [8].
In the case of `CC(=O)Oc1ccc(I)cc1C(=O)Nc1ccc(Cl)cc1`, the inhibition in assay [1] amounted to 99%; in assay [2], 100%; in assay [3], 100%; in assay [4], 100%; in assay [5], 99%; in assay [6], 92%. The values for the inhibition in assay [7] and in assay [8] were 73% and 58%, respectively.
Regarding `O=C(Nc1ccc(SC(F)(F)F)cc1)c1cc(I)ccc1O`, the inhibition turned out to be 57% in assay [1]; 51% in assay [2]; 49% in assay [3]; 57% in assay [4]; 55% in assay [5]; 53% in assay [6]. The inhibition came to 53% in assay [7] and 17% in assay [8].
For the molecule `CC(=O)Oc1c(I)cc(I)cc1C(=O)Nc1ccc(F)cc1`, the inhibition came out at 60% in assay [1]; 93% in assay [2]; 86% in assay [3]; 76% in assay [4]; 31% in assay [5]; 15% in assay [6]. Also, the inhibition was found to be 6% in assay [7] and 12% in assay [8].
As to `CC(=O)Oc1c(I)cc(I)cc1C(=O)Nc1ccc(Br)cc1`, the inhibition was found to be 69% in assay [1]; 95% in assay [2]; 94% in assay [3]; 86% in assay [4]; 38% in assay [5]; 7% in assay [6]. In addition, the inhibition in assay [7] was found to be 8%; in assay [8], 11%.
